TNAP act hi DEA: TNAP (human) activation, high acceptor; activation factor at 20 µM; P05186; AID 1136; 200,000 tested, under 10 active; purified TNAP, CDP-star luminescence, 1 M DEA, 30 min; hits give high values; 0 = EDTA background, 1 = DMSO-only activity;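 active means activation factor at least 2 at 20 µM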
Target sequence (P05186 whole entry, looked up): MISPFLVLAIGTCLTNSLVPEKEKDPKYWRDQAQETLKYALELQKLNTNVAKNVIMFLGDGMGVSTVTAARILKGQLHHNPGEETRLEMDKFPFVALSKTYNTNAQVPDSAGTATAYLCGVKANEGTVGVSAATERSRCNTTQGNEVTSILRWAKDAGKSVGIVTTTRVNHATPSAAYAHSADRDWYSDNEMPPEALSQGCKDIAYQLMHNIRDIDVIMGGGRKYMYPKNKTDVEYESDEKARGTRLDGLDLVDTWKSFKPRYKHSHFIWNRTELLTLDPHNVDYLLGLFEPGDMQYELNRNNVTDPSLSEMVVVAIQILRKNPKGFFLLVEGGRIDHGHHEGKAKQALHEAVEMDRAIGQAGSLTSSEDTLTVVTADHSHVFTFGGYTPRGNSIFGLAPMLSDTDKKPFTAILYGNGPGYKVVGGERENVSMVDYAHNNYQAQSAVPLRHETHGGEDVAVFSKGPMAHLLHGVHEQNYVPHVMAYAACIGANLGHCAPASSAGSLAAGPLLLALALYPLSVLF
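Dosing: 20 µM single point. System: human TNAP. Amount: TNAP 1/800 final. Incubation: 30 min, room temperature. Read-out: TNAP activation factor scaled between EDTA and DMSO control wells. Signal: luminescence from CDP-star hydrolysis. Medium: 1 M DEA, pH 9.8, Mg2+, Zn2+. Control set: EDTA negative control, DMSO positive control.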
HCT116 bCat-KO: beta-catenin-lacking colon tumor cell growth suppression; AID 818; HCT116 beta-catenin knockout viability, CellTiter-Glo, 60 h; hits give low values; 140,000 compounds, 1.5% hits; viability, % at 10 µM;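 active means viability at or under a set limit, the compound median less 4 SD, cut at about 6% in these data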;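 further: 0% = Hyamine 1622 control at 20 µM and 100% = untreated cell control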
Lmaj promast: reduces viability of Leishmania major promastigotes | resazurin fluorescence viability | inhibition, % at 10 µM | 200,000 compounds, 9% hits; in the data active means inhibition above about 50%;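 further: promastigotes grown with compound for 44 hours at 28 °C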
TNAP inh hiacc: TNAP (human) inhibition, high acceptor. P05186. purified TNAP, CDP-star luminescence, 1 M DEA. inhibition, % at 20 µM. 200,000 compounds, 0.03% hits. AID 1135;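 active means over 50% inhibition of tissue-nonspecific alkaline phosphatase at 20 µM in the single-dose screen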;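 further: plate controls were DMSO wells for no effect and EDTA-quenched wells as full inhibition for full effect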
PTEN del growth: suppresses growth of cells with PTEN deletion; viability, % at 10 µM; AID 827; 140,000 compounds, 1.2% hits; HCT116 PTEN-null viability, CellTiter-Glo, 60 h; hits give low values;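 active means viability at or below a set limit, 4 SD under the median of all tested compounds, cut at about 3.7% in these data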;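 further: PTEN knockout HCT116 line with beta catenin targeted HCT116 as companion control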
TNAP inh no acc: blocks human TNAP activity with no phosphate acceptor present; purified TNAP, CDP-star luminescence, 30 min; inhibition, % at 20 µM; P05186; 200,000 compounds, 0.26% hits;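 active means tissue-nonspecific alkaline phosphatase inhibition above about 50% at 20 µM in the single-dose screen, limit read from the data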;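 further: 0% = DMSO negative control and 100% = EDTA positive control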
Numbers without * were called inactive; · = no result given. Shown are actives, neighbours in structure and some others; about 9.6% of the full set was active somewhere.

SMILES | TNAP act hi DEA | HCT116 bCat-KO | Lmaj promast | TNAP inh hiacc | PTEN del growth | TNAP inh no acc
O=[N+]([O-])c1cccc(-c2ccc(/C=N/Nc3nc(N4CCCCC4)nc(N4CCCCC4)n3)o2)c1 | 1 | · | 90.3* | -2.2 | · | -11.8
O=C(OCc1cncs1)c1cccs1 | 1 | · | -5.2 | -0.5 | · | 2.1
CCn1cc(S(=O)(=O)N2CCN(Cc3cccc(Cl)c3)CC2)cn1 | 1 | · | 0.6 | -2.0 | · | -6.9
CCC(Sc1nnc2c3ccccc3n(CC)c2n1)C(=O)Nc1sc2c(c1C#N)CCCC2 (centres undefined) | 0.9 | 1.4* | 25.5 | 13.8 | 1.4* | -2.0
CCn1nc(C(=O)Nc2ccc3nc(C)sc3c2)c2ccccc2c1=O | 1 | 90.6 | 62.7* | 0.0 | 74.9 | -5.1
CC(=O)N(Cc1cccnc1)c1cccc(-c2nc3ccccc3s2)c1 | 1 | · | 100.3* | -4.6 | · | -1.1
COc1ccc(/C=C/C(=O)c2ccccc2O)cc1 | 1 | 64.8 | 2.7 | -1.4 | 72.4 | -6.2
CCOC(=O)C(C(=O)Nc1ccccn1)C1CCCCC1 (centres undefined) | 1.1 | 96.0 | -5.8 | -5.3 | 91.8 | -7.6
COc1ccc(C2=NN(C3=NN=C(N)Cc4ncnn43)C(O)(C(F)(F)F)C2)cc1 (centres undefined) | 1 | · | -5.4 | -3.6 | · | -173.1
O=[N+]([O-])c1ccccc1-c1cc(-c2ccccc2O)n[nH]1 | 1 | 58.6 | 58.4* | -3.8 | 57.2 | -105.8
CN(C)C=Nc1ncc2c3ccccc3n(Cc3ccccc3)c2c1C#N | 1.1 | 88.5 | -6.5 | -5.0 | 92.7 | -4.5
S=C(Nc1ccc2cn[nH]c2c1)Nc1ccccc1Cl | 0.9 | 92.9 | 10.0 | 5.3 | 99.9 | -1.2
Cc1nc(N)nc(N)c1/C=C/C(C)(C)c1ccc(Cl)cc1 | 1 | · | 100.4* | -2.9 | · | -5.8
CC(C)c1ccc(NCCC(=O)c2ccc(Br)cc2)cc1 | 1 | 103.7 | 6.5 | -1.6 | 95.2 | -11.7
Cc1ccc(Cl)cc1NC(=S)N(Cc1ccco1)C(C)c1cccs1 (centres undefined) | 1.1 | · | 27.5 | -5.8 | · | -5.1
O=C(NCC1CCCO1)C(=O)NCC(c1ccco1)N1CCN(c2ccccc2F)CC1 (centres undefined) | 1 | 93.4 | 53.5* | -2.5 | 84.0 | 4.2
Cc1ccc(-n2cc(CNCCn3nc(C)cc3C)c(-c3ccc(F)cc3)n2)cc1 | 1 | · | 62.9* | 1.4 | · | 1.5
CCCn1c(=N)c(C(=O)NC2CCCC2)cc2c(=O)n3cccc(C)c3nc21 | 0.9 | 23.7 | 58.1* | 9.1 | 24.0 | 5.2
COc1ccc(Cn2c(S(=O)(=O)CC(N)=O)nc3ccccc32)cc1[N+](=O)[O-] | 1 | · | 4.0 | -2.4 | · | 2.3
COC(=O)c1ccc(NC(=O)CN(Cc2ccc(Cl)cc2)S(C)(=O)=O)cc1 | 1.1 | 99.0 | 100.2* | -10.8 | 97.7 | -10.9
CCOC(=O)/C(N)=C/c1ncc(C(F)(F)F)cc1Cl | 1 | 97.5 | -2.7 | 2.0 | 93.9 | -2.1
COc1cc(NC(=O)C23CC4CC(C2)CC(n2cnc([N+](=O)[O-])n2)(C4)C3)cc(OC)c1 | 1 | 91.0 | 75.6* | 2.3 | 86.9 | -0.4
O=C(CCCN1CCC(c2ccccc2)C1)c1ccc2c(c1)OCCO2 (centres undefined) | 1.1 | 79.0 | 94.7* | -9.7 | 83.1 | -12.6
CC(c1nnnn1C1CCCCC1)N(Cc1ccccc1)Cc1cccnc1 (centres undefined) | 1 | 61.2 | 92.3* | -1.0 | 67.9 | -4.6
O=C(COc1ccccc1)NC1CCN(Cc2ccccc2)CC1 | 1 | 86.2 | 86.0* | -2.1 | 90.2 | -0.4
O=C(NCC(c1cccnc1)N1CCN(c2ccc(F)cc2)CC1)c1cccc(Cl)c1 (centres undefined) | 1 | 68.3 | 96.5* | -2.7 | 66.4 | -6.2
C=CCn1cc(C(C)=O)c(=O)[nH]c1=O | 1.1 | · | 0.2 | -5.8 | · | -4.0
CCOC(=O)Cn1c(=O)oc2cc(S(=O)(=O)Nc3cc(Cl)ccc3OC)ccc21 | 1 | 92.4 | -3.8 | -3.3 | 101.1 | -14.2
